Screens as filed in PubChem BioAssay.
Compounds with a hit are over-represented: about 2.2% of the library has one in this group of screens.
TCR CD3 inh – inhibitors of human TCR-CD3 interaction; TAMRA-labeled TCR probe fluorescence, biochemical; inhibition, % at 9.4 µM; 360,000 tested, 0.37% active; in the data active = inhibition above about 19%;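 note: recombinant mutant TCR 2C K166C tagged with TAMRA read by polarization; 0% = receptor in buffer alone and 100% = receptor with positive control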
TDP2 absorb – TDP2 (human) inhibition, absorbance primary screen; O95551; recombinant TDP2, T5PNP hydrolysis, p-nitrophenol absorbance 415 nm; inhibition, % at 12.8 µM; 370,000 tested, 0.34% active; AID 720702;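 active = inhibition above the mean of all tested compounds plus 3 SD, set per campaign, cut at about 25% in these data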;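 note: 0% = DMSO with enzyme and 100% = buffer with substrate but no TDP2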
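test system = human TDP2 enzyme | input = TDP2 enzyme at 120 nM final | medium = 50 mM Tris-HCl pH 7.5 with Mg2+, KCl, DTT, BSA | also added = T5PNP substrate, 5 mM | times = 2 h at 37 °C | technique = epi absorbance | benchmarks = high control without enzyme, low control DMSO plus TDP2 | replication = each compound tested once, singlicate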
SIAE primary – human SIAE inhibition, primary screen | Q9HAT2 | SIAE FP-Rh probe binding, fluorescence polarization | inhibition, % at 9.66 µM | 370,000 tested, 0.69% active | AID 1053197;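 active = inhibition above a cutoff: mean of compounds within the control limits plus 3 SD of those, cut at about 17% in these data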;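 note: 0% = plate median of compound wells and 100% = probe without SIAE protein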
mABHD4 FP – ABHD4 (mouse) inhibition, primary FP screen | purified mABHD4, FP-Rh probe fluorescence polarization | 370,000 tested, 0.54% active | Q8VD66 | inhibition, % at 8.92 µM;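 active = inhibition exceeding the mean over every tested compound plus 3 SD, cut at about 30% in these data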;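 note: 0% = plate median of compound wells and 100% = S159A mutant with DMSO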
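system = mouse ABHD4 enzyme, wild type | medium = HEPES pH 7.0, NaCl, Pluronic buffer | also added = FP-Rh probe | incubation = Enzyme–compound pre-incubation 45 min, then probe 60 min, both 25 °C | technique = fluorescence polarization, excitation 525 nm, emission 598 nm, BODIPY TMR filters | controls = S159A mutant high control, sample median low control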
HTRA1 inh – HTRA1 (human) protease inhibition | recombinant HTRA1, FP-rhodamine activity-based probe, fluorescence polarization | inhibition, % at 5.96 µM | 340,000 tested, 0.5% active | Q92743; in the data active = inhibition above about 36%;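 note: 0% = enzyme with DMSO and 100% = wells lacking enzyme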
Target sequence (Q92743 whole entry, looked up): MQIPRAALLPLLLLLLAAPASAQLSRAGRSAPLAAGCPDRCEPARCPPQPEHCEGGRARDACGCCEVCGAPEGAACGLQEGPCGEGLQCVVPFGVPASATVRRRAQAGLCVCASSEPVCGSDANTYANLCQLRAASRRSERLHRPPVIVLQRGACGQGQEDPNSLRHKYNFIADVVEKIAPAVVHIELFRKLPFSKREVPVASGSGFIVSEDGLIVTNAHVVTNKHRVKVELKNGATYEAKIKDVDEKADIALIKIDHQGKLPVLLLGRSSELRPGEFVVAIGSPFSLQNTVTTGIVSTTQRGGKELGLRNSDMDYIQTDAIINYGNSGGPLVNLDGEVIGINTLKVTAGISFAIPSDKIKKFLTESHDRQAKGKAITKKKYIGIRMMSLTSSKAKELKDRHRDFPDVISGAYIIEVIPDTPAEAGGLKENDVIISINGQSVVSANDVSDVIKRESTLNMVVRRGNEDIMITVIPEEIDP
LEDGF integ inh – blocks HIV-1 LEDGF/p75-dependent DNA integration; inhibition, % at 3.7 µM; 370,000 tested, 0.64% active; TR-FRET IN-LEDGF/p75 DNA integration, Eu/Cy5;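 active = inhibition above the screen-wide mean plus 3 SD, cut at about 13% in these data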;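 note: signal is the Cy5 over europium emission ratio at 671 and 618 nm; 0% = plate median of compound wells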
IN multimer act – activates HIV-1 integrase multimerization in LEDGF counter-screen; shares compounds with LEDGF integ inh; 2,000 tested, 17% active; AID 1053131; TR-FRET HIV-1 integrase multimerization, biochemical; activation, % at 7.7 µM; in the data active = activation above about 8.9%
TRFRET interf – TR-FRET optical interference, LEDGF/p75 integration counter-screen. shares compounds with LEDGF integ inh. inhibition, % at 7.7 µM. 2,000 tested, under 10 active. TR-FRET optical interference counterscreen, HIV-1 IN multimerization;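 active = inhibition above the mean over all tested compounds plus 3 SD, which no compound reached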;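 note: 0% = integrase with antibodies and DMSO and 100% = antibodies without integrase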
LEDGF integ conf – LEDGF/p75-dependent HIV-1 integration inhibition, confirmation; 2,000 tested, 36% active; TR-FRET LEDGF/p75-dependent HIV-1 integration, biochemical; inhibition, % at 3.7 µM; shares compounds with LEDGF integ inh; in the data active = inhibition above about 14%
* marks the source's active call; other numbers are inactive results.

CCOc1ccc2c(c1)C(C)=CC(C)(C)N2C(=O)Nc1ccccc1F was read as TCR CD3 inh 2, TDP2 absorb 34*, SIAE primary 4, mABHD4 FP 17, HTRA1 inh -1, LEDGF integ inh 22*, IN multimer act 4, TRFRET interf -21 and LEDGF integ conf 1.
`CN(C)c1ccc(-c2[nH][nH]c(=O)c2NC(=O)c2ccc3ccccc3n2)cc1` gave TCR CD3 inh 2, TDP2 absorb 90*, SIAE primary 9, mABHD4 FP 18, LEDGF integ inh 31*, IN multimer act 6, TRFRET interf -23 and LEDGF integ conf 19*.
`CCOc1ccc(CC(=O)N/N=C/c2cccnc2)cc1OCC` gave TCR CD3 inh -4, TDP2 absorb 7, SIAE primary 0, mABHD4 FP 4, HTRA1 inh -1, LEDGF integ inh 70*, IN multimer act 2, TRFRET interf -10 and LEDGF integ conf 0.
CCC(=O)Nc1nc2ccccc2n1Cc1ccc(Cl)cc1 was read as TCR CD3 inh -5, TDP2 absorb -4, SIAE primary -5, mABHD4 FP 2, HTRA1 inh 6, LEDGF integ inh 15*, IN multimer act 0, TRFRET interf 2 and LEDGF integ conf 11.
For Cc1ccc(C)n1C(CC(=O)O)c1ccc(C#N)cc1 (configuration not stated) the results were TCR CD3 inh -2, TDP2 absorb -4, SIAE primary -2, mABHD4 FP 28, LEDGF integ inh 47*, IN multimer act 2, TRFRET interf -6 and LEDGF integ conf 13.
`CC(O)CC(=O)OC[C@]12CC[C@H]3[C@@](C)(CC[C@H]4C(C)(C)CCC[C@]34C)[C@@H]1CC(C1=CC(=O)OC1O)O2` (some centres not stated) gave TCR CD3 inh -2, TDP2 absorb -1, SIAE primary -13, mABHD4 FP -9, LEDGF integ inh 23*, IN multimer act 0, TRFRET interf 2 and LEDGF integ conf 41*.
`C[C@@H]1NC(=O)N[C@@H]1CCCCCC(=O)O` gave TCR CD3 inh 0, TDP2 absorb 1, SIAE primary -1, mABHD4 FP -1, HTRA1 inh 4, LEDGF integ inh 82*, IN multimer act -1, TRFRET interf 5 and LEDGF integ conf 74*.
Screening COc1ccccc1Nc1nc(NCc2ccco2)c2ccccc2n1 returned TCR CD3 inh -15, TDP2 absorb -16, SIAE primary 4, mABHD4 FP 3 and LEDGF integ inh 2.
Cc1ccc(S(=O)(=O)c2c(N)n(CCC(C)C)c3nc4ccccc4nc23)cc1 was read as TCR CD3 inh -1, TDP2 absorb 1, SIAE primary -45, mABHD4 FP -47, HTRA1 inh -104 and LEDGF integ inh 3.
`CC(=O)N1CCN(C(=O)CN2C(=O)CC(C)(C)S(=O)(=O)c3ccccc32)CC1` gave TDP2 absorb -11, SIAE primary 1, mABHD4 FP -1 and LEDGF integ inh 0.
For Fc1ccccc1CNc1nc(-c2cccnc2)nc2ccccc12 the results were TCR CD3 inh 3, TDP2 absorb -4, SIAE primary -13, mABHD4 FP -11, HTRA1 inh -71 and LEDGF integ inh 6.
COC(=O)[C@]1(C)N[C@H](CN(C)S(=O)(=O)c2ccc(F)cc2)[C@@H]2C(=O)N(Cc3ccccc3)C(=O)[C@@H]21 was read as TCR CD3 inh 11, TDP2 absorb 2, SIAE primary 1, mABHD4 FP 5, HTRA1 inh 4 and LEDGF integ inh 1.
COc1ccc(CCn2c(N)c(C(=O)NCc3ccco3)c3nc4ccccc4nc32)cc1 was read as TCR CD3 inh -1, TDP2 absorb 9, SIAE primary -7, mABHD4 FP -11, HTRA1 inh -35 and LEDGF integ inh 4.
`CCOC(=O)CNC(=O)N(C)[C@H]1C[C@H]2c3[nH]c4c(-c5ccccc5)cccc4c3CCN2C(=O)[C@H]1[C@H](C)O` gave TCR CD3 inh -1, TDP2 absorb -4, SIAE primary 1, mABHD4 FP 6 and LEDGF integ inh 0.
Screening CCOc1cccc(=O)c2c(C)n(Cc3ccco3)c(C)c12 returned TCR CD3 inh 3, TDP2 absorb -5, SIAE primary -3, mABHD4 FP 22, HTRA1 inh 28, LEDGF integ inh 31*, IN multimer act 1, TRFRET interf -5 and LEDGF integ conf 13.
C=CCOc1ccc(/C=C/C(=O)OCC(=O)N2CCCc3ccccc32)cc1 was read as TCR CD3 inh 1, TDP2 absorb 3, SIAE primary 2, mABHD4 FP -2, HTRA1 inh -3 and LEDGF integ inh -4.
`Cc1ccc(-n2nc3c(c2NC(=O)c2ccc(Br)o2)CSC3)c(C)c1` gave TCR CD3 inh 2, TDP2 absorb -3, SIAE primary -53, mABHD4 FP -25, HTRA1 inh -50, LEDGF integ inh 15*, IN multimer act 0, TRFRET interf -1 and LEDGF integ conf 49*.
`CC(C)(C)C(=O)c1cn(CC(=O)O)c2ccccc12` gave TCR CD3 inh 2, TDP2 absorb -2, SIAE primary -1, mABHD4 FP 3, HTRA1 inh -1 and LEDGF integ inh 6.
Screening CCN(CCn1cccn1)Cc1c(C(=O)N2CCCCCCC2)nc2ccc(Cl)cn12 returned TCR CD3 inh 4, TDP2 absorb -4, SIAE primary -4, mABHD4 FP 0, HTRA1 inh -2, LEDGF integ inh 27*, IN multimer act 1, TRFRET interf -6 and LEDGF integ conf -5.
For COC(=O)[C@]1(C)N[C@H](CN(C)S(=O)(=O)c2ccc(OC(F)(F)F)cc2)[C@@H]2C(=O)N(Cc3ccccc3)C(=O)[C@@H]21 the results were TCR CD3 inh 1, TDP2 absorb 0, SIAE primary -3, mABHD4 FP 5, HTRA1 inh 5, LEDGF integ inh 15*, IN multimer act 0, TRFRET interf 1 and LEDGF integ conf -4.
`COc1ccc(C(c2c(C)[nH][nH]c2=O)c2c(C)[nH][nH]c2=O)cc1Br` gave TCR CD3 inh -5, TDP2 absorb 15, SIAE primary -2, mABHD4 FP 4, HTRA1 inh 1 and LEDGF integ inh -1.
